Source: PMC8429223 (Biomedicine & pharmacotherapy = Biomedecine & …, 2021)

Tests used:
[1] = doses of 200–250 μg kg−1; cited from earlier work
MCF 10A cells = test: MTT cell viability assay, MCF 10A; format: cell-based; settings: Homo sapiens, 96 h, read-out: MCF 10A IC50
Procedure, shortened: (§1)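 Cells were seeded in complete medium, MDA-MB-231 at 2 x 10³ and MCF 10A at 2 x 10⁴ cells/well. After 24 h they were exposed to test compound up to 10 μM, or 0.1% DMSO, for 72 h (MDA-MB-231) or 96 h (MCF 10A). MTT (5 mg ml⁻¹) was added for 4 h at 37°C, 5% CO₂, then formazan was dissolved in DMSO with 10 min shaking and read at 540 nm. IC50 by non-linear regression; mean ± SD (n = 4).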

primary ALL-5 cells = test: MTT cell viability assay, primary ALL-5; format: cell-based; settings: Homo sapiens, ALL5, 120 h, read-out: ALL-5 IC50
Procedure, shortened: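 Primary ALL-5 cells (patient bone-marrow-derived) were kept in supplemented IMDM at 1–3 x 10⁶ cells ml⁻¹ and plated at 10⁵ cells/well. They were treated 120 h with a test compound series or 0.1% DMSO. MTT (5 mg ml⁻¹) was added for 24 h at 37°C, then 10% SDS in 0.01 M HCl for a further 24 h; absorbance 540 nm. IC50 by non-linear regression; mean ± SD (n = 4).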

breast CSCs = settings: cited from earlier work
MDA-MB-231 cells [2] = test: Cell cycle / sub-G1 DNA analysis by flow cytometry; format: cell-based, human; settings: 30 μM SAL, 24 h (20 μM not significant)
[3] = test system: EMT marker mRNA in MDA-MB-231 cells; test: qRT-PCR analysis of EMT markers; format: cell-based, human; settings: ½ IC50, 24 h, vs untreated controls
Procedure, shortened: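 MDA-MB-231 cells (0.7–2.2 x 10⁶ per 100 mm dish) were exposed 24 h to test compound or 0.1% v/v DMSO vehicle. Cells were trypsin-released and washed in PBS before RNA work. Transcript levels were measured by qRT-PCR and calculated relative to GAPDH by the ΔΔCt method; unpaired t test with Welch's correction.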

MDA-MB-231 cells [4] = test: Colony formation assay; format: cell-based, human
Procedure, shortened: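 MDA-MB-231 cells were seeded at 1.5 x 10⁵/well and left 48 h to attach. After medium change, cells were exposed to test compound or 0.1% DMSO for 6–72 h. They were then harvested and re-plated at 250 cells/well (n=6) in compound-free medium for 13 days. Staining was 0.5% crystal violet in methanol, 40 min at RT. Colonies of ≥25 cells were counted by hand and expressed as % of vehicle; one-way ANOVA.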

[5] = test system: Bak and LC3-II in MDA-MB-231 cells; test: Immunoblot analysis, cell monolayer; format: cell-based, human
Procedure, shortened: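 Monolayers of MDA-MB-231 (2.2 x 10⁶ cells/100 mm dish) were treated 24 or 48 h with test compound or 0.1% DMSO, ± 100 μM Z-VAD-FMK. Cells were trypsin-harvested, snap-frozen and lysed in 25 mM HEPES pH 7.5, 300 mM NaCl, 0.1% Triton X-100 with protease/phosphatase inhibitors. Blots were blocked in 5% milk/TBS-T 1 h at RT, then probed overnight at 4°C: Bak and LC3B 1:1000, GAPDH 1:10000 loading control; HRP anti-rabbit 1:5000. Band intensities were normalised to GAPDH as fold of control; mean ± SD (n=3).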

[6] = test system: CD44+/CD24-/low cells of MDA-MB-231 organoids; test: CD44/CD24 cell surface markers by flow cytometry, organoids; format: cell-based, human; settings: 2.5 μM 1 or 0.5 μM 17, 48 h
Procedure, shortened: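 MDA-MB-231 organoids were made from 20 μl droplets of 1:4 complete Mammocult:Matrigel holding 10⁴ cells each. Droplets were set 1 h at 37°C, grown static 4 days with half-medium feeds every other day, then shaken at 90 rpm. One dissected organoid per 1 ml Mammocult was treated 48 h (vehicle 0.1% DMSO), then dispersed in enzyme-free dissociation buffer with 0.2% NDA. Cells were stained with FITC-anti-CD24 (1:100) and PE-anti-CD44 (1:200) for 30 min in the dark, then PI/RNase. Viable PI-negative cells were gated against isotype control; mean ± SD (n=3).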

MDA-MB-231 cells [7] = test: MTT cell viability assay, MDA-MB-231; format: cell-based, human; settings: single agent, MDA-MB-231, MTT
Procedure, shortened: as §1

| SMILES | tolerability in cancer patients [1] | IC50 (MCF 10A cells) | IC50 (primary ALL-5 cells) | potency in reducing viability of breast CSCs relative to paclitaxel (breast CSCs) | sub-G1 DNA content (MDA-MB-231 cells [2]) | E-cadherin mRNA [3] | Snail-2 mRNA [3] | Vimentin mRNA [3] | inhibition of colony growth (MDA-MB-231 cells [4]; 48 h treatment at ½ IC50) | inhibition of colony growth (MDA-MB-231 cells [4]; 72 h treatment at ½ IC50) | LC3-II (14 kDa) expression vs. untreated control ([5]; 5 x IC50 (25 μM 1, 14 μM 2, 5 μM 17), 24 h) | Bak expression vs. control ([5]; 5 x IC50, 24 h and 48 h, monolayer) | percentage of CD44+/CD24-/low cells [6] | IC50 (MDA-MB-231 cells [7]) |
| --- | --- | --- | --- | --- | --- | --- | --- | --- | --- | --- | --- | --- | --- | --- |
| CC[C@@H](C(=O)[C@@H](C)[C@@H](O)[C@H](C)[C@@H]1O[C@@H]([C@@H](CC)C(=O)O)CC[C@@H]1C)[C@H]1O[C@]2(C=C[C@@H](O)[C@]3(CC[C@@](C)([C@H]4CC[C@](O)(CC)[C@H](C)O4)O3)O2)[C@H](C)C[C@@H]1C [SAL (1), salinomycin] | well tolerated | 0.1 ± 0.02 µM | 5.8 ± 1.7 µM | ~100 times | statistically significant sub-G1 DNA content | downregulated | upregulated | upregulated | 84% | 90% | significant upregulation | very modest, but statistically significant, increase | modest, but significant reduction | – |
| O=C(NO)c1ccccc1 [benzhydroxamic acid] | – | – | – | – | – | – | – | – | – | – | – | – | – | 142 µM |
